Test results from PMC6720533 (Biomolecules & Therapeutics, 2019).

Columns and labels:
PKCα = PKCα (Homo sapiens, UniProt P17252); assay: Kinase activity screening; format: biochemical; settings: FX-9 at 2.5 μM, ATP at Km (45 μM)
Procedure, shortened: (§1)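 Radiometric substrate-phosphorylation screen covering a panel of 58 human kinases run by a contract service. […] Activity is given as a percentage of mean activity in positive control samples (100%). Values <30% were scored strong hits, 30–70% partial hits and >70% no hit.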

Abl = Abl (Homo sapiens, UniProt P00519); assay: Kinase activity screening; format: biochemical; settings: FX-9 at 2.5 μM, ATP at Km (45 μM)
Procedure, shortened: as §1

IRAK4 = IRAK4 (Homo sapiens, UniProt Q9NWZ3); assay: Kinase activity screening; format: biochemical; settings: FX-9 at 2.5 μM, ATP at Km (200 μM)
Procedure, shortened: as §1

AMPKα1 = AMPKα1 (Homo sapiens, UniProt Q13131); assay: Kinase activity screening; format: biochemical; settings: FX-9 at 2.5 μM, ATP at Km (45 μM)
Procedure, shortened: as §1

MST1 = MST1 (Homo sapiens, UniProt Q13043); assay: Kinase activity screening; format: biochemical; settings: FX-9 at 2.5 μM, ATP at Km (90 μM)
Procedure, shortened: as §1

Rse = Rse (Homo sapiens, UniProt Q06418); assay: Kinase activity screening; format: biochemical; settings: FX-9 at 2.5 μM, ATP at Km (45 μM)
Procedure, shortened: (§2)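 Radiometric kinase-panel screen of 58 human kinases, measuring substrate phosphorylation. […] Activity is given as % of the mean positive-control kinase activity (100%). Below 30% counts as a strong hit, 30–70% as a partial hit, and above 70% as no hit.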

Lyn = Lyn (Homo sapiens, UniProt P07948); assay: Kinase activity screening; format: biochemical; settings: FX-9 at 2.5 μM, ATP at Km (70 μM)
Procedure, shortened: as §1

PRAK = PRAK (Homo sapiens, UniProt Q8IW41); assay: Kinase activity screening; format: biochemical; settings: FX-9 at 2.5 μM, ATP at Km (15 μM)
Procedure, shortened: as §2

pAKT = assay: Western blot, SEM cells; format: cell-based, human; settings: 2.5 μM or 5.0 μM, 48 h
Procedure, shortened: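 SEM or RS4;11 cells took DMSO, 2.5 or 5.0 μM test compound for 48 h. Cells (1–5×10^6) were lysed in RIPA buffer with sonication, run on SDS gels, blotted to PVDF and imaged by near-infrared fluorescence. Bands were normalised to GAPDH, and the phospho/total protein ratio was set relative to DMSO control (=1).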

RS4;11 cells [1] = assay: Cell morphology, May Grünwald Giemsa staining; format: cell-based, human; settings: 48 h
Jurkat cells = assay: Proliferation, viable cell count by trypan blue exclusion; format: cell-based, human; settings: 72 h
Procedure, shortened: (§3)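 Human B-ALL (SEM, RS4;11) and T-ALL (Jurkat, CEM) lines were grown with 10% heat-inactivated FBS and penicillin/streptomycin at 37°C, 5% CO2. Cells took test compound at 0.1–5.0 μM (methods: 0.5–5.0 μM) or DMSO for up to 72 h. Viable cells were counted by trypan blue exclusion and expressed relative to control (100%). IC50 came from three separate experiments, each in triplicate.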

CEM cells = assay: Cell morphology, May Grünwald Giemsa staining; format: cell-based, human; settings: 2.5 μM, 48 h
RS4;11 cells [2] = assay: Apoptosis, Annexin V FITC / propidium iodide flow cytometry; format: cell-based, human; settings: RS4;11, 5 μM, 72 h; DMSO 11.7%
SEM cells = assay: Proliferation, viable cell count by trypan blue exclusion; format: cell-based, human; settings: 72 h
Procedure, shortened: as §3

CDK2/cyclinA = CDK2/cyclinA (Homo sapiens, UniProt P24941); assay: Kinase activity screening; format: biochemical; settings: FX-9 at 2.5 μM, ATP at Km (45 μM)
Procedure, shortened: as §1

ROCK-I = ROCK-I (Homo sapiens, UniProt Q13464); assay: Kinase activity screening; format: biochemical; settings: FX-9 at 2.5 μM, ATP at Km (70 μM)
Procedure, shortened: as §2

Fyn = Fyn (Homo sapiens, UniProt P06241); assay: Kinase activity screening; format: biochemical; settings: FX-9 at 2.5 μM, ATP at Km (70 μM)
Procedure, shortened: as §1

ALK = ALK (Homo sapiens, UniProt Q9UM73); assay: Kinase activity screening; format: biochemical; settings: FX-9 at 2.5 μM, ATP at Km (200 μM)
Procedure, shortened: as §1

NEK2 = NEK2 (Homo sapiens, UniProt P51955); assay: Kinase activity screening; format: biochemical; settings: FX-9 at 2.5 μM, ATP at Km (120 μM)
Procedure, shortened: as §1

EphA5 = EphA5 (Homo sapiens, UniProt P54756); assay: Kinase activity screening; format: biochemical; settings: FX-9 at 2.5 μM, ATP at Km (10 μM)
Procedure, shortened: as §1

B- and T-ALL cells = assay: Proliferation, viable cell count by trypan blue exclusion; format: cell-based; settings: Homo sapiens, read-out: IC50 values against B- and T-ALL cells
Procedure, shortened: as §3

[3] = Homo sapiens, read-out: IC50 based on proliferation

Sequence of IRAK4 (Q9NWZ3 whole entry): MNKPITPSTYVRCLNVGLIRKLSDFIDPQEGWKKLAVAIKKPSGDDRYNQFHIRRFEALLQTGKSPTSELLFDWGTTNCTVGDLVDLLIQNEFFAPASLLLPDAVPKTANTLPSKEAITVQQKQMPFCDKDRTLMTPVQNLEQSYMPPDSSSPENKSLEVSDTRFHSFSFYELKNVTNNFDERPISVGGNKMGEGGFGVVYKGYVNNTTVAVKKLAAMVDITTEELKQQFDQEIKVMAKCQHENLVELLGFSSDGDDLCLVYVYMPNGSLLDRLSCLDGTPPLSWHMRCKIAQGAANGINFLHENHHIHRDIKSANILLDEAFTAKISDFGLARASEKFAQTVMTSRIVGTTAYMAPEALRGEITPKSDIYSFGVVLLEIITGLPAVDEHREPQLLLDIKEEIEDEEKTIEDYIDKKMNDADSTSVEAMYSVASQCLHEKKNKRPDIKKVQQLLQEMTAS
Sequence of NEK2 (P51955 whole entry): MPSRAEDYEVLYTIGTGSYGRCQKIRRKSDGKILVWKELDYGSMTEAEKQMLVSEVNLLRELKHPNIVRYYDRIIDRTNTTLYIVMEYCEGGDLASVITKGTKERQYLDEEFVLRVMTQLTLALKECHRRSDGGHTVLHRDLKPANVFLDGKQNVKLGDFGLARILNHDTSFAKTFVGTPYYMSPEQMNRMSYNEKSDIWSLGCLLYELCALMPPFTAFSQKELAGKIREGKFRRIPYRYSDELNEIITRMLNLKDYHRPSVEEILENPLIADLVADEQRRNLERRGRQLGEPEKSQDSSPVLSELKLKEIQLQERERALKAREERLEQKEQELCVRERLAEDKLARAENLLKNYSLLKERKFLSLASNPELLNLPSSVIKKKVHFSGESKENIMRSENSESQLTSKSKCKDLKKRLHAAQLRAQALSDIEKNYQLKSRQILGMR
Sequence of AMPKα1 (Q13131 whole entry): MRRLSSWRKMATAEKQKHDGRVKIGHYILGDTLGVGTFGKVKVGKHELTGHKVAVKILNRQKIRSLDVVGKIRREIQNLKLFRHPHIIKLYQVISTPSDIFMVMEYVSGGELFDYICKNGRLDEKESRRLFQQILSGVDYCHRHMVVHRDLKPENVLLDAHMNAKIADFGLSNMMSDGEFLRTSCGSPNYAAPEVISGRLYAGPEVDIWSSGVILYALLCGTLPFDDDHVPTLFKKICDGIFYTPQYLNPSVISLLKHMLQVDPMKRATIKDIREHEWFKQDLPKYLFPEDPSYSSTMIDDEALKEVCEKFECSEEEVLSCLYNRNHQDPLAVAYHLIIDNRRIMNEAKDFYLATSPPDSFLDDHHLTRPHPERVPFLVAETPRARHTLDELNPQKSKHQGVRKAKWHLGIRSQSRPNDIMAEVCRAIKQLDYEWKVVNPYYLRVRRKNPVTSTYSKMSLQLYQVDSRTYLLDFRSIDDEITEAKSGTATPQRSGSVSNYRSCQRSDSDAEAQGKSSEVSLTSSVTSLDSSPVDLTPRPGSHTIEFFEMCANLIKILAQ
Sequence of AMPKα1 (Q9Y478 whole entry partner): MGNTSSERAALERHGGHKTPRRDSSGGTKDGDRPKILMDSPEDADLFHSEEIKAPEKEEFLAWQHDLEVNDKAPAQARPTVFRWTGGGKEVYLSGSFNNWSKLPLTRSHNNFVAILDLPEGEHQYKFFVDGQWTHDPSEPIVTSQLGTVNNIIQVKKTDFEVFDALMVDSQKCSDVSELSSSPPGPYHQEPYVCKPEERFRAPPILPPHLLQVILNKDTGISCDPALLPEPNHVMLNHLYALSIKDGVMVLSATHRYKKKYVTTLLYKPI
Sequence of AMPKα1 (P54619 whole entry partner): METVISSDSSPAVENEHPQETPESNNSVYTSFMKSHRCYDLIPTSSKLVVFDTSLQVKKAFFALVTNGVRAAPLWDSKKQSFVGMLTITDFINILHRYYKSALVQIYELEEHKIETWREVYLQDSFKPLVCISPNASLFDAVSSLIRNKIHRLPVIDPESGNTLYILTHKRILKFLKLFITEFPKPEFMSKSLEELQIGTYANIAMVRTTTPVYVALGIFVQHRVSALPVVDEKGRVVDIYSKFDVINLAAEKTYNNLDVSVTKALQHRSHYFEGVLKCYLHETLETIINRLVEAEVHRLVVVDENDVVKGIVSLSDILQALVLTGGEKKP
Sequence of Fyn (P06241 whole entry): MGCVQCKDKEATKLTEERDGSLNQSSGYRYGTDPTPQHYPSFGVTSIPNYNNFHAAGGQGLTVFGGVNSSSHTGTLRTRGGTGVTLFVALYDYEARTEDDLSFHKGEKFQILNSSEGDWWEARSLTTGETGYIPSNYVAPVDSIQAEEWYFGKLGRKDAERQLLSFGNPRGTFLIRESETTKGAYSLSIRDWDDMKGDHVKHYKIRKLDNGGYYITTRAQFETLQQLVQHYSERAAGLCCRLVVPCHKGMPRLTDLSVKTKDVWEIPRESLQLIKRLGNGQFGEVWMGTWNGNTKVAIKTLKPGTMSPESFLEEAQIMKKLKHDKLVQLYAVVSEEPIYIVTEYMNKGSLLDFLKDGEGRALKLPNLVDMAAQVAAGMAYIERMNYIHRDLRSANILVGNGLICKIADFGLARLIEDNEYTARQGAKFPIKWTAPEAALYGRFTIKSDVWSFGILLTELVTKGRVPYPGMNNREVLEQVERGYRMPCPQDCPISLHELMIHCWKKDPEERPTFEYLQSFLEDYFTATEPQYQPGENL
Sequence of PRAK (Q8IW41 whole entry): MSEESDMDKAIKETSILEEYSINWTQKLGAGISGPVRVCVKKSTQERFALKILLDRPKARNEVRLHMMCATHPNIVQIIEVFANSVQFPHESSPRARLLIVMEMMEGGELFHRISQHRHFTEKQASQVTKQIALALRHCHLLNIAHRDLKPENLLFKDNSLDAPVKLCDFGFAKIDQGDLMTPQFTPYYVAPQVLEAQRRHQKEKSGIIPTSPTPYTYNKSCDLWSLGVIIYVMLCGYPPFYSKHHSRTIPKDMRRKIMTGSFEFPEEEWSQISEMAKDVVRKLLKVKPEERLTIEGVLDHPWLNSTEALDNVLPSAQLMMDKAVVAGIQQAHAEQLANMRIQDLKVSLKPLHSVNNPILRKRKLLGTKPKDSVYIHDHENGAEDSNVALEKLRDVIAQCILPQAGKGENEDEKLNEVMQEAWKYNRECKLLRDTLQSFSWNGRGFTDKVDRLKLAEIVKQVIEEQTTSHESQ
Sequence of EphA5 (P54756 25-1037): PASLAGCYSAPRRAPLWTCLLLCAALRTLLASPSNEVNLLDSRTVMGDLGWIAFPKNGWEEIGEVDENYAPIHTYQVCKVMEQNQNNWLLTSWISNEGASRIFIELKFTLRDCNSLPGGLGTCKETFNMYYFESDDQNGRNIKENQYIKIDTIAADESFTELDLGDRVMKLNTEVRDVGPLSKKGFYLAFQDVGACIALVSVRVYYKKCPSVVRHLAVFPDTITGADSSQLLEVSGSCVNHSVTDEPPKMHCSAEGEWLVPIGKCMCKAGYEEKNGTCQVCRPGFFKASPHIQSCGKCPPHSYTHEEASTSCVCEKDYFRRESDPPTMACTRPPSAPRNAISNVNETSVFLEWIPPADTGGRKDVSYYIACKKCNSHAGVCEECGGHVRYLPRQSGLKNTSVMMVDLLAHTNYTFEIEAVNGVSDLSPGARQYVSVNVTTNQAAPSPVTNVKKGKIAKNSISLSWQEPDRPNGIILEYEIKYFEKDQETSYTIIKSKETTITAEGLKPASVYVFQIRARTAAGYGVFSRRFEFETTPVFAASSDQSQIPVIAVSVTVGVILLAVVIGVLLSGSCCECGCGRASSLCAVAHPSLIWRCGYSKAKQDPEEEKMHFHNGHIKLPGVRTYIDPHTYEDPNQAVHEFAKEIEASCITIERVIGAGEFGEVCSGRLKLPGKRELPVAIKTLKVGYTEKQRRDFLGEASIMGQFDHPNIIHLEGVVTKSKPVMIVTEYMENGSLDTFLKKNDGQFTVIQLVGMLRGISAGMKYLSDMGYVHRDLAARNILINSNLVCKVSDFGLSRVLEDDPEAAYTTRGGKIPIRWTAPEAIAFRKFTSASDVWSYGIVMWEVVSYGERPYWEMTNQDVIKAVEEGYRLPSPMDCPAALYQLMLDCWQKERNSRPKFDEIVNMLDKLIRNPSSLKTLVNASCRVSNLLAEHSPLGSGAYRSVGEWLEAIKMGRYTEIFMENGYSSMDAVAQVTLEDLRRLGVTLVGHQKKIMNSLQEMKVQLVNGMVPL

Kinase activity (% control) (PKCα): 99 % control
Kinase activity (% control) (Abl): 96 % control
Kinase activity (% control) (IRAK4): 95 % control
Kinase activity (% control) (AMPKα1): 98 % control
Kinase activity (% control) (MST1): 87 % control
Kinase activity (% control) (Rse): 92 % control
Kinase activity (% control) (Lyn): 87 % control
Kinase activity (% control) (PRAK): 79 % control
IC50 (Jurkat cells; [3]): 1670 ± 30 nM
Kinase activity (% control) (CDK2/cyclinA): 90 % control
Kinase activity (% control) (ROCK-I): 93 % control
Kinase activity (% control) (Fyn): 97 % control
Kinase activity (% control) (ALK): 112 % control
Kinase activity (% control) (NEK2): 106 % control
Kinase activity (% control) (EphA5): 98 % control
Structure (SMILES): Cc1ccc(-c2cc3ccccc3c(N)n2)cc1 [FX-9, 3-(p-Tolyl)isoquinolin-1-amine]
pAKT level (western blot) (pAKT): reduced
cellular morphology (light microscopy) (RS4;11 cells [1]; RS4;11, 1.0 μM): increased amount of vacuoles and karyopyknosis
cellular morphology (light microscopy) (RS4;11 cells [1]; RS4;11, 2.5 μM): Extensive cytoplasmic vacuolization, karyopyknosis, and karyolysis
Proliferation compared to control cells (100%) (Jurkat cells; 2.5 μM): 16.3%
cellular morphology (light microscopy) (CEM cells): Extensive cytoplasmic vacuolization, karyopyknosis, and karyolysis
Apoptosis (total of early apoptotic and late apoptotic and necrotic cells) (RS4;11 cells [2]): 84.6%
IC50 (SEM cells; [3]): 1460 ± 10 nM
Proliferation compared to control cells (=100%) (SEM cells; SEM, 0.5 μM): 69.5%
IC50 (B- and T-ALL cells): 540 to 1940 nM
